The target in assay [1] is S-adenosylmethionine synthetase (MAT 1 and MAT 2) (Rattus norvegicus, UniProt P13444+P18298). Kind of assay: Competitive inhibitory activity against methionine adenosyltransferase. Type of assay: protein assay. The essentials:
(§1)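 Rat kidney M-2 or Novikoff hepatoma M-T MAT, partially purified. Run at 37 °C, pH 8.2 (Tris, KCl, MgCl2, DTT) with 2 mM MgATP. [14C]Met at five or six levels spanning (0.5–4)×KM, with two inhibitor levels (1–3 mM) and no-inhibitor controls. 10 min, HClO4 stop, phosphocellulose disc counting. Ki from replots of double-reciprocal slopes vs inhibitor concentration.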

Assay [2] deals with S-adenosylmethionine synthase isoform type-2 (Rattus norvegicus, UniProt P18298). The assay can be described thus: Competitive inhibitory activity against Methionine adenosyltransferase II. Put shortly:
as §1

As a reminder, the Ki is a dissociation constant, usually derived from enzyme kinetics or from competition with a known ligand. Low readings indicate tighter binding, high ones weaker binding.

Sequence of S-adenosylmethionine synthase isoform type-2 (P18298 whole entry, canonical isoform): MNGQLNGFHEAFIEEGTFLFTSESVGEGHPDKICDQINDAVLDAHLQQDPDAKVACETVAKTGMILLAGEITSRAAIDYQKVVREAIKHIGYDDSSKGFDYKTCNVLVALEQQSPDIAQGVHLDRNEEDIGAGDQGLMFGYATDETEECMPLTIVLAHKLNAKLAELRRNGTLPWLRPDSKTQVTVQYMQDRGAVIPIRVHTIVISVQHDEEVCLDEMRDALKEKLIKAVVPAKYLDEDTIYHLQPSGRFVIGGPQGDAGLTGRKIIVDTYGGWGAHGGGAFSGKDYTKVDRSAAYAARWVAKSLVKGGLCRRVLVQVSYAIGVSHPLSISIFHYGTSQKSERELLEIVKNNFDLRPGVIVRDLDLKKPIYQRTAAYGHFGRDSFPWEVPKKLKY

Take `CSCC(C)C(N)C(=O)O` (centres undefined): the inhibition constant (Ki) in assay [1] and in assay [2] was 500 µM each time.
In the case of `CSC(C)C[C@@H](N)C(=O)O` (some centres undefined), the figures for the Ki in assay [1] and in assay [2] were 3200 µM and 2400 µM, respectively.

Source of the values: ChEMBL document CHEMBL1123437, “Isozyme-specific enzyme inhibitors. 12. C- and N-methylmethionines as substrates and inhibitors of methionine adenosyltransferases of normal and hepatoma rat tissues” (J Med Chem, 1986).
